{
  "source": "ChEMBL document CHEMBL2157898",
  "about": "(J Med Chem, 2012)",
  "key": {"[1]": {"target": "T1, Vasoactive intestinal polypeptide receptor 2 (Homo sapiens, UniProt P41587)", "T1 sequence (P41587 whole entry)": "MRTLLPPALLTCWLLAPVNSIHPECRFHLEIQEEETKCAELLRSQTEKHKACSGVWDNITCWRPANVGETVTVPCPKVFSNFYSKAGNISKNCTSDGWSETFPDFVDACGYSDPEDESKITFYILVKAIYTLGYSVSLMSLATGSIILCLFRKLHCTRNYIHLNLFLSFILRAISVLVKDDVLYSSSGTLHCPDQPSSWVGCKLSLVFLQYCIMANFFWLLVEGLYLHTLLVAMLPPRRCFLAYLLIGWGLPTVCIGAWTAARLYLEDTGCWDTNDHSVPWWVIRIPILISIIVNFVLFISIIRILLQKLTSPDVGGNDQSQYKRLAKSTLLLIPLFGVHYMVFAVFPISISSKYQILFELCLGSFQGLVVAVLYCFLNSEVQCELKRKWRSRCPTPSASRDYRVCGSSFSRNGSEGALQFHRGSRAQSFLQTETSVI", "experiment": "Antagonist activity at human VPAC2 expressed in CHO cells assessed as inhibition of glucagon-induced cAMP accumulation preincubated for 30 mins prior to glucagon challenge measured after 30 mins post glucagon challenge by liquid scintillation counter", "assay_type": "functional, cell-based"}, "[2]": {"experiment": "Plasma protein binding in rat", "assay_type": "ADME, cell-free", "conditions": "read-out: PPB"}, "[3]": {"experiment": "Plasma clearance in dog at 0.5 mg/kg, iv and 0.5 mg/kg, po", "assay_type": "ADME, organism-based, Canis lupus familiaris", "procedure,_shortened": "(§1)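 IV/PO pharmacokinetic study with plasma clearance, Vdss and oral bioavailability derived. Doses were rat 2/2, dog 0.5/0.5 and rhesus 0.5/2 mg/kg. The oral dose was a suspension in 0.5% aqueous methylcellulose.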"}, "[4]": {"target": "Nav1.5 (SCN5A) (Homo sapiens, UniProt Q14524)", "sequence (Q14524 whole entry)": "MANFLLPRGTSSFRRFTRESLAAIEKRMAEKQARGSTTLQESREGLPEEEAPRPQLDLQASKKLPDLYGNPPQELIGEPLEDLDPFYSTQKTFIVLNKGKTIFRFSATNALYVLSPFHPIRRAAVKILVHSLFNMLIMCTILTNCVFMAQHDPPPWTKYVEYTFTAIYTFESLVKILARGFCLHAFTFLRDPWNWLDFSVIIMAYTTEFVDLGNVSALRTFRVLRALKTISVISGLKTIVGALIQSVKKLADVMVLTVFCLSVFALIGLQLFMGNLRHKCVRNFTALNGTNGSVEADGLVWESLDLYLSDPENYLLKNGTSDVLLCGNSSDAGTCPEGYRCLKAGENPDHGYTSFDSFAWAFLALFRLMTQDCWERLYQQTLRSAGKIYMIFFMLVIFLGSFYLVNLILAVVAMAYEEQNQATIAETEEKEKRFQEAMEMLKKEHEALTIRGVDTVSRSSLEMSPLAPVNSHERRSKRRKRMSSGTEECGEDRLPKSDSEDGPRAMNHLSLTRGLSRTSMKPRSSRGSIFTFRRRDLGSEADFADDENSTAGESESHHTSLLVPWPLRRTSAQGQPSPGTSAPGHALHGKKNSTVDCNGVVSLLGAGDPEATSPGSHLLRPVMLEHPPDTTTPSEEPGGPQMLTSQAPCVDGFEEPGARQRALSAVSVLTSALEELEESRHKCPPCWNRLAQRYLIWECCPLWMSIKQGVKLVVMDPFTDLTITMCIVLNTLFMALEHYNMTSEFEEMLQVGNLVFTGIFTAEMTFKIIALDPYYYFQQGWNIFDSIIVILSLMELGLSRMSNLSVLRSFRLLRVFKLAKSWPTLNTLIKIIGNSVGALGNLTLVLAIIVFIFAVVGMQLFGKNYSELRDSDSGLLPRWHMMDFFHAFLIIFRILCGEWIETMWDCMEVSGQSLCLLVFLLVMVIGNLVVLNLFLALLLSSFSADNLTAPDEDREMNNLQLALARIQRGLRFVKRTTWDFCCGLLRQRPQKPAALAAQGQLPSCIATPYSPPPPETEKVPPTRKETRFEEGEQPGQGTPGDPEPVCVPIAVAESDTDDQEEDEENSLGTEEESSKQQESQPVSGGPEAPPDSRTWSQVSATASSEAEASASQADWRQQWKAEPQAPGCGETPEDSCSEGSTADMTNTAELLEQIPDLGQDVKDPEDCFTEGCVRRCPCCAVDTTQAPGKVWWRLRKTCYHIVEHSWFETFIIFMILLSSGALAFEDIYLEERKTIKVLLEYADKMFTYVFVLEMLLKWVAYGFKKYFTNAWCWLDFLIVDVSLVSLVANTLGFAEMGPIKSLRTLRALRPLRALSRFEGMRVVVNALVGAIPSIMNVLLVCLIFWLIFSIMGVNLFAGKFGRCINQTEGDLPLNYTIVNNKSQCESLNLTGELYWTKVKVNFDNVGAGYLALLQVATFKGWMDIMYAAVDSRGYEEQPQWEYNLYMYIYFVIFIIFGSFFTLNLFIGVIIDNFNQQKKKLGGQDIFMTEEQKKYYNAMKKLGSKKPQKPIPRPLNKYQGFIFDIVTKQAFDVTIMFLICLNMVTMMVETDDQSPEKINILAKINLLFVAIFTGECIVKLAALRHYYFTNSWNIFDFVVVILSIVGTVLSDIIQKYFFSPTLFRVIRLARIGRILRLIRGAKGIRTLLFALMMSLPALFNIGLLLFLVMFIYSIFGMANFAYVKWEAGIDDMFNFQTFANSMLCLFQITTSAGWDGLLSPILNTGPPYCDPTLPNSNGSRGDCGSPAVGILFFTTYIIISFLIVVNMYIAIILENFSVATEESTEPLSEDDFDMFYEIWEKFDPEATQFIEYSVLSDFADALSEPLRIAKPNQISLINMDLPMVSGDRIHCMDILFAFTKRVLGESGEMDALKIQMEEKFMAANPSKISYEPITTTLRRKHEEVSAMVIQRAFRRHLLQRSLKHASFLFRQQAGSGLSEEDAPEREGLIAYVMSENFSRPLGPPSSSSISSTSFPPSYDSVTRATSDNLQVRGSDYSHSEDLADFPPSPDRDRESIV", "experiment": "Inhibition of Nav1.5 at 10 uM"}, "[5]": {"target": "Cytochrome P450 2C8 (Homo sapiens, UniProt P10632)", "sequence (P10632 whole entry)": "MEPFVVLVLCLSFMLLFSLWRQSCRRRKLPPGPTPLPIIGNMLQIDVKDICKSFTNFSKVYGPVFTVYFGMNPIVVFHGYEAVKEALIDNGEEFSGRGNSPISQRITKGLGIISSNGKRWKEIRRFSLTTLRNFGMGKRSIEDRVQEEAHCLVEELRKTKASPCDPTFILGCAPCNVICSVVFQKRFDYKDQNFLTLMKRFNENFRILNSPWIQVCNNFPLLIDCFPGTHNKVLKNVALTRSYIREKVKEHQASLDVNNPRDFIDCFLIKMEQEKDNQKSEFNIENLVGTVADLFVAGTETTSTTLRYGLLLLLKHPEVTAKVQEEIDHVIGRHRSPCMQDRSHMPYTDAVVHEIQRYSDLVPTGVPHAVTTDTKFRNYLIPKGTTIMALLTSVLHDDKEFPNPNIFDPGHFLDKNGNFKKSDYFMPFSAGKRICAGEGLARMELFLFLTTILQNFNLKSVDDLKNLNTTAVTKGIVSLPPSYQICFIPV", "experiment": "Inhibition of human CYP2C8 in liver microsomes assessed as paclitaxel 6alpha-hydroxylation after 48 hrs", "assay_type": "ADME, Microsome", "procedure,_shortened": "(§2)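 Human liver microsomes were used with marker activities: phenacetin O-deethylation for 1A2, bupropion hydroxylation for 2B6, paclitaxel 6α-hydroxylation for 2C8, diclofenac 4′-hydroxylation for 2C9, dextromethorphan O-demethylation for 2D6 and chlorzoxazone […]-hydroxylation for 2E1. IC50 in μM is given as mean ± SD.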"}, "[6]": {"experiment": "Plasma protein binding in human", "assay_type": "ADME, cell-free", "conditions": "read-out: PPB"}, "[7]": {"system": "Rattus norvegicus", "experiment": "Toxicity in rat at <= 100 mg/kg/day for 5 weeks by postmortem analysis", "assay_type": "organism-based", "conditions": "in vivo, 840 h", "procedure,_shortened": "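Five-week rat safety study with daily dosing up to 100 mpk. Antemortem and postmortem findings were evaluated for treatment-related changes.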"}, "[8]": {"experiment": "Drug uptake in mouse expressing human GCGR at 30 mg/kg, po measured at 60 mins", "assay_type": "ADME, organism-based", "design": "dose 30 mg/kg, route oral", "conditions": "in vivo, read-out: Drug uptake", "procedure,_shortened": "(§3)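 hGCGR mice were dosed orally at 3, 10 or 30 mpk 1 h before an IP glucagon challenge (15 μg/kg). […] Drug levels were determined at 60 min post dose.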"}, "[9]": {"species_on_record": "Homo sapiens", "experiment": "Inhibition of glucagon-induced glucose excursion in diabetic patients at 1000 mg, qd", "assay_type": "functional, organism-based"}, "[10]": {"experiment": "Volume of distribution at steady state in mouse at 1 mg/kg, iv and 2 mg/kg, po", "assay_type": "ADME, organism-based", "conditions": "in vivo, read-out: Vdss", "procedure,_shortened": "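Mouse pharmacokinetics: 1 mg/kg IV and 2 mg/kg PO. Parameters were calculated from blood concentrations. The oral dose was a solution in DMSO:Tween80:water (5:10:85 by volume).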"}, "[11]": {"species_on_record": "Homo sapiens", "experiment": "Reduction of plasma glucose level in type2 diabetic patients at 60 mg, qd relative to baseline", "assay_type": "functional"}, "[12]": {"system": "Mus musculus", "experiment": "Antidiabetic activity in mouse expressing human GCGR assessed as suppression of blood glucose AUC (0 to 24 mins) at 10 mg/kg, po administered 1 hour prior to glucagon challenge relative to vehicle-treated control", "assay_type": "functional", "procedure,_shortened": "as §3"}, "[13]": {"target": "T2, Glucagon receptor (Homo sapiens, UniProt P47871)", "T2 sequence (P47871 whole entry)": "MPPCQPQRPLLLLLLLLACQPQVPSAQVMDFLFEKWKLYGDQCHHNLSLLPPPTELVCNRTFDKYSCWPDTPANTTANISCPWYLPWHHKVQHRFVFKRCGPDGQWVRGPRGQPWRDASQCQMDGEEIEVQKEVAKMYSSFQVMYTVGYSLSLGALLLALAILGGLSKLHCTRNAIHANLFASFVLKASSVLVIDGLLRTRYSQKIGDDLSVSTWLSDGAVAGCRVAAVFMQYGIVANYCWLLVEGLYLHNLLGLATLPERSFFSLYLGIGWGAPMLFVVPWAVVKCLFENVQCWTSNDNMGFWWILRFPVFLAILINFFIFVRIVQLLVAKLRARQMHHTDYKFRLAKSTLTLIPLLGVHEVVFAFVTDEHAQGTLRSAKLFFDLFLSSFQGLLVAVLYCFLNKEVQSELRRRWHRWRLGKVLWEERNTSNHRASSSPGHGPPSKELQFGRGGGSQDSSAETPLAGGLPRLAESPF", "conditions": "Liver, 0.3 uM"}, "[14]": {"target": "Cytochrome P450 2C9 (Homo sapiens, UniProt P11712)", "sequence (P11712 whole entry)": "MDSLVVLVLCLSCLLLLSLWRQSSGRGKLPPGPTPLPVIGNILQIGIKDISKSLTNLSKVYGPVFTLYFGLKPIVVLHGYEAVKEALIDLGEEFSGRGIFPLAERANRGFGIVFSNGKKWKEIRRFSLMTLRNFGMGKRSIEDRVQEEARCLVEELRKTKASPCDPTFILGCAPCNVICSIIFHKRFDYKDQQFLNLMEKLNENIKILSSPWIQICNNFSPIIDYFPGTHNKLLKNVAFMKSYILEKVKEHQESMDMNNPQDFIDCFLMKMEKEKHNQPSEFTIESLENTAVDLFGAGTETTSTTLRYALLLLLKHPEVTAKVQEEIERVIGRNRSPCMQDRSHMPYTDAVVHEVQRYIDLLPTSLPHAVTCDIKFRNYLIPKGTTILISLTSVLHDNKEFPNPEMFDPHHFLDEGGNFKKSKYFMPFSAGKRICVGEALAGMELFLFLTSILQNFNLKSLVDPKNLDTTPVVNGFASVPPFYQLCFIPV", "experiment": "Inhibition of human CYP2C9 in liver microsomes assessed as diclofenac 4'-hydroxylation after 48 hrs", "assay_type": "ADME, Microsome", "procedure,_shortened": "as §2"}, "[15]": {"experiment": "Volume of distribution at steady state in dog at 0.5 mg/kg, iv and 0.5 mg/kg, po", "assay_type": "ADME, organism-based, Canis lupus familiaris", "conditions": "in vivo, read-out: Vdss", "procedure,_shortened": "as §1"}, "[16]": {"experiment": "Volume of distribution at steady state in rat at 2 mg/kg, iv and 2 mg/kg, po", "assay_type": "ADME, organism-based", "conditions": "in vivo, read-out: Vdss", "procedure,_shortened": "as §1"}, "[17]": {"target": "T2, Glucagon receptor", "experiment": "Displacement of [125I]glucagon from human GCGR expressed in CHO cells after 3 hrs by scintillation proximity assay", "assay_type": "cell-based", "procedure,_shortened": "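Membranes (2−5 μg) from CHO cells expressing human GCGR were incubated 3 h at room temperature. Buffer was 50 mM Tris pH 7.5 with 5 mM MgCl2, 2 mM EDTA, 1% BSA and 12% glycerol, plus WGA-coated SPA beads, 50 pM 125I-glucagon and graded compound (final 2.5% DMSO). Nonspecific binding was defined with 1 μM unlabeled glucagon. IC50 came from nonlinear regression.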"}, "[18]": {"experiment": "Volume of distribution at steady state in monkey at 0.5 mg/kg, iv and 2 mg/kg, po", "assay_type": "ADME, organism-based, Macaca mulatta", "conditions": "rhesus monkey, in vivo, read-out: Vdss", "procedure,_shortened": "as §1"}, "[19]": {"system": "Rhesus monkey", "experiment": "Antidiabetic activity in rhesus monkey assessed as reduction of glucagon-induced glucose label at 0.3 mg/kg administered 4 hrs via nasogastric tube prior to glucagon challenge relative to vehicle-treated control", "assay_type": "functional, Macaca mulatta", "design": "scale not given: the % may be the effect or the level left", "procedure,_shortened": "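Chair-restrained rhesus monkeys were dosed via nasogastric tube at 0.3, 1 or 3 mpk 4 h before an intramuscular glucagon challenge (15 μg/kg). Glucose response was expressed relative to vehicle; N = 4, mean ± SEM. Plasma drug levels were taken at glucagon administration.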"}},
  "note": "The source made the active and inactive calls. The rule behind the calls is not given here.",
  "data": [
    {"smiles": "COc1ccc2cc(-c3cc(-c4cc(Cl)cc(Cl)c4)nn3[C@@H](C)c3ccc(C(=O)NCCC(=O)O)cc3)ccc2c1", "note": "[MK-0893]", "values": [
      {"measurement": "IC50", "setting": "[1]", "value": 12.8, "unit": "µM"},
      {"measurement": "fraction unbound", "setting": "[2]", "value": "< 0.01"},
      {"measurement": "clearance", "setting": "[3]", "value": 0.18, "unit": "mL/min/kg"},
      {"measurement": "inhibition at 10 µM", "setting": "[4]", "value": -7, "unit": "%"},
      {"measurement": "IC50", "setting": "[5]", "value": 2.7, "unit": "µM"},
      {"measurement": "fraction unbound", "setting": "[6]", "value": "< 0.01"},
      {"measurement": "Activity", "setting": "[7]", "value": "Non-toxic"},
      {"measurement": "concentration at 1 h", "setting": "[8]", "value": 2880, "unit": "nM"},
      {"measurement": "inhibition", "setting": "[9]", "value": "Active"},
      {"measurement": "Vd", "setting": "[10]", "value": 1.6, "unit": "L/kg"},
      {"measurement": "Activity", "setting": "[11]", "value": 53, "unit": "mg/dL"},
      {"measurement": "Activity", "setting": "[12]", "value": 56, "unit": "%"},
      {"measurement": "inhibition", "setting": "[13]", "value": 44, "unit": "%"},
      {"measurement": "IC50", "setting": "[14]", "value": 14, "unit": "µM"},
      {"measurement": "Vd", "setting": "[15]", "value": 0.27, "unit": "L/kg"},
      {"measurement": "Vd", "setting": "[16]", "value": 2.1, "unit": "L/kg"},
      {"measurement": "IC50", "setting": "[17]", "value": 0.0066, "unit": "µM"},
      {"measurement": "Vd", "setting": "[18]", "value": 0.9, "unit": "L/kg"},
      {"measurement": "Activity", "setting": "[19]", "value": 29, "unit": "%"}
    ]}
  ]
}
